The record followed here is ChEMBL document CHEMBL3259534, “Diterpenoids from Croton laui and their cytotoxic and antimicrobial activities” (J Nat Prod, 2014).

Values after ≈ are worked out from the molar mass of the structure shown.

A word on the MIC: it is the lowest concentration that inhibits growth of the organism. The low end stands for greater potency, the high end for weaker potency. By IC50 is commonly meant the point on the concentration scale where inhibition reaches its midpoint. A low value points to greater potency in that assay.

The test system of one experiment is Pseudomonas aeruginosa. In words: Antimicrobial activity against Pseudomonas aeruginosa ATCC 14502 by microdilution method. The class given is functional. In a few lines:
(§1)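 In vitro antibacterial test by microdilution. Strains were drawn from a panel of Gram-positive and Gram-negative bacteria. Ofloxacin was run as the positive control. The read-out is MIC.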

The subject of the next experiment is HL-60. In words: Cytotoxicity against human HL60 cells after 72 hrs by MTT assay. The class given is functional, cell-based. Particulars: HL-60, 72 h. In a few lines: (§2)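 MTT viability assay on HL-60 human premyelocytic leukemia cells and P-388 murine leukemia cells. Adriamycin was included as the positive control.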
On the technique in general: Formazan colour is commonly taken as a measure of viable cells.

For the next experiment, the system named is Bacillus subtilis. Put plainly: Antimicrobial activity against Bacillus subtilis CMCC 63501 by microdilution method. The class given is functional. A general note: Broth dilution looks for growth in wells or tubes with falling amounts of substance.
For the next experiment, the system named is Kocuria rhizophila. Put plainly: Antimicrobial activity against Micrococcus luteus ATCC 9341 by microdilution method. The class given is functional. Put shortly: as §1
A further experiment concerns Escherichia coli. In words: Antimicrobial activity against Escherichia coli ATCC 25922 by microdilution method. The class given is functional. In a few lines:
as §1

The test system of another experiment is Shigella flexneri. In words: Antimicrobial activity against Shigella flexneri ATCC 12022 by microdilution method. The class given is functional. In a few lines: as §1
The test system of a further experiment is Candida albicans. In words: Antimicrobial activity against Candida albicans ATCC 1600 by agar dilution method. The class given is functional. Put shortly: (§3)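 In vitro antifungal test by agar dilution against a panel of yeasts and dermatophytes. Amphotericin B served as the positive control. Activity is reported as MIC.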
(In agar dilution, organisms are placed on agar that contains the substance at set levels.)

The test system of the next experiment is Trichophyton rubrum. Put plainly: Antimicrobial activity against Trichophyton rubrum ATCC 10218 by agar dilution method. It is filed as functional. Put shortly:
as §3

A further experiment deals with Saccharomyces. In words: Antimicrobial activity against Saccharomyces sake ATCC 26421 by agar dilution method. It is filed as functional. In a few lines: as §3
The subject of another experiment is P388. Put plainly: Cytotoxicity against mouse P388 cells after 72 hrs by MTT assay. It is filed as functional, cell-based. The conditions noted are these: P388, 72 h. Put shortly: as §2
The next experiment deals with Staphylococcus aureus. In words: Antimicrobial activity against Staphylococcus aureus ATCC 25923 by microdilution method. The class given is functional. Put shortly: as §1
Another experiment deals with Nannizzia gypsea. Put plainly: Antimicrobial activity against Microsporum gypseum ATCC 14683 by agar dilution method. It is filed as functional. Put shortly:
as §3

Experiment [1] has as its system Staphylococcus epidermidis. Put plainly: Antimicrobial activity against Staphylococcus epidermidis ATCC 12228 by microdilution method. It is filed as functional. Put shortly:
as §1

`C[C@@H]1CC[C@]2(C)[C@H](CC[C@@H](O)[C@]2(C)O)[C@@]1(C)CCc1ccoc1`: the minimum inhibitory concentration (MIC) against Pseudomonas aeruginosa, against Bacillus subtilis, in the experiment with Kocuria rhizophila, against Escherichia coli, in the experiment on Shigella flexneri and in the experiment on Candida albicans was over 150 µM in each case. The MIC (with Trichophyton rubrum; in the experiment on Saccharomyces; in the experiment with Staphylococcus aureus; against Nannizzia gypsea; in experiment [1]) was over 150 µM each time. Also, the IC50 in the experiment with HL-60 and in the experiment on P388 was at least 10 µM throughout.

For `C/C(=C\CO)[C@@H]1C[C@@H]2[C@@]3(C)CCCC(C)(C)[C@@H]3C[C@H](O)[C@@]2(C)O1`, the MIC in the experiment on Pseudomonas aeruginosa, against Bacillus subtilis, with Kocuria rhizophila, in the experiment on Escherichia coli, against Shigella flexneri and against Candida albicans was over 150 µM throughout. In addition, the MIC (against Trichophyton rubrum; in the experiment on Saccharomyces; with Staphylococcus aureus; against Nannizzia gypsea; in experiment [1]) was over 150 µM each time. Also, the IC50 in the experiment with HL-60 and with P388 was at least 10 µM each time.

Consider `C[C@@H]1CC[C@]2(C)[C@H](CC[C@@H](O)[C@]2(C)O)[C@@]1(C)C[C@H](O)c1ccoc1`, for which the MIC against Pseudomonas aeruginosa, in the experiment on Bacillus subtilis, in the experiment with Kocuria rhizophila, with Escherichia coli, in the experiment on Shigella flexneri and against Candida albicans was over 150 µM throughout. The minimal inhibitory concentration (MIC) (against Trichophyton rubrum; in the experiment on Saccharomyces; with Staphylococcus aureus; in the experiment with Nannizzia gypsea; in experiment [1]) was over 150 µM in each case. Further, the IC50 in the experiment on HL-60 and with P388 was at least 10 µM each time.

Turning to `COC(=O)C1=CCC[C@@H]2[C@]13CC[C@H](C)[C@@]21C[C@H](c2ccoc2)O[C@H]1O[C@@H]3O`, the minimum inhibitory concentration (MIC) against Pseudomonas aeruginosa, against Bacillus subtilis, in the experiment on Kocuria rhizophila, against Escherichia coli, in the experiment on Shigella flexneri and in the experiment on Candida albicans was over 150 µM each time. Besides, the minimal inhibitory concentration (MIC) (against Trichophyton rubrum; in the experiment with Saccharomyces; with Staphylococcus aureus; against Nannizzia gypsea; in experiment [1]) was over 150 µM in each case. Besides, the IC50 in the experiment with HL-60 and in the experiment with P388 was at least 10 µM throughout.

In the case of `COC(=O)C1=CCC[C@@H]2[C@]13CC[C@H](C)[C@@]21C[C@H](c2ccoc2)O[C@H]1O[C@H]3O`, the MIC against Pseudomonas aeruginosa, against Bacillus subtilis, against Kocuria rhizophila, in the experiment with Escherichia coli, with Shigella flexneri and against Candida albicans was over 150 µM in each case. Also, the MIC (in the experiment on Trichophyton rubrum; against Saccharomyces; in the experiment on Staphylococcus aureus; in the experiment with Nannizzia gypsea; in experiment [1]) was over 150 µM throughout. Also, the IC50 in the experiment with HL-60 and in the experiment with P388 was at least 10 µM throughout.

`C=C1C[C@H](OC(C)=O)[C@]23C(C(=O)OC)=CCC[C@H]2[C@]12C[C@H](c1ccoc1)O[C@H]2O[C@@H]3O`: the MIC in the experiment with Pseudomonas aeruginosa, against Bacillus subtilis, against Kocuria rhizophila, in the experiment with Escherichia coli, against Shigella flexneri and against Candida albicans was over 150 µM each time. The MIC (in the experiment on Trichophyton rubrum; in the experiment with Saccharomyces; against Staphylococcus aureus; with Nannizzia gypsea; in [1]) was over 150 µM throughout. The half-inhibitory concentration (IC50) with HL-60 and with P388 was at least 10 µM each time.

For `C=C1C[C@H](OC(C)=O)[C@]23C(C(=O)OC)=CCC[C@H]2[C@]12C[C@H](c1ccoc1)O[C@H]2O[C@H]3O`, the MIC against Pseudomonas aeruginosa, against Bacillus subtilis, against Kocuria rhizophila, against Escherichia coli, against Shigella flexneri and in the experiment with Candida albicans was over 150 µM each time. Further, the MIC (against Trichophyton rubrum; with Saccharomyces; with Staphylococcus aureus; with Nannizzia gypsea; in [1]) was over 150 µM each time. Further, the concentration for half-maximal inhibition (IC50) in the experiment on HL-60 and with P388 was at least 10 µM in each case.

As to `C=C1CC[C@H]2[C@](C)(CO)[C@H](O)CC[C@]2(C)[C@H]1C/C=C(\C)C=O`, the MIC against Pseudomonas aeruginosa, in the experiment on Bacillus subtilis, with Kocuria rhizophila, against Escherichia coli, against Shigella flexneri and in the experiment with Candida albicans was over 150 µM throughout. In addition, the MIC (against Trichophyton rubrum; with Saccharomyces; in the experiment with Staphylococcus aureus; in the experiment with Nannizzia gypsea; in [1]) was over 150 µM in each case. Further, the 50% inhibitory concentration (IC50) with HL-60 and in the experiment with P388 was at least 10 µM in each case.

With `CC1=CCC[C@@H]2[C@@](C)(CCC3=CCOC3)[C@H](C)CC[C@@]12C` (relative stereo), the IC50 in the experiment on HL-60 and in the experiment with P388 was at least 10 µM throughout. Further, the MIC (in the experiment on Bacillus subtilis; with Kocuria rhizophila; in the experiment with Staphylococcus aureus; in [1]) was 43.4 µM (≈ 12.5 µg/mL) each time.

For `C[C@@H]1C(=O)CC[C@H]2[C@@]1(C)CC[C@H]1C(=O)O[C@H](c3ccoc3)C[C@]21C` (relative stereo), the minimal inhibitory concentration (MIC) with Pseudomonas aeruginosa, against Bacillus subtilis, in the experiment on Kocuria rhizophila, in the experiment on Escherichia coli, against Shigella flexneri and against Candida albicans was over 150 µM each time. Further, the minimal inhibitory concentration (MIC) (against Trichophyton rubrum; with Saccharomyces; against Staphylococcus aureus; against Nannizzia gypsea; in experiment [1]) was over 150 µM throughout. Also, the half-maximal inhibitory concentration (IC50) in the experiment on HL-60 and with P388 was at least 10 µM each time.

With `C=C1[C@H](O)CC[C@@H]2[C@@]3(C)C[C@@H](c4ccoc4)OC(=O)[C@@H]3CC[C@@]12C` (relative stereo), the MIC in the experiment with Pseudomonas aeruginosa, in the experiment with Bacillus subtilis, with Kocuria rhizophila, in the experiment with Escherichia coli, with Shigella flexneri and against Candida albicans was over 150 µM throughout. For the same molecule, the MIC (with Trichophyton rubrum; against Saccharomyces; in the experiment on Staphylococcus aureus; with Nannizzia gypsea; in [1]) was over 150 µM each time. Besides, the 50% inhibitory concentration (IC50) with HL-60 and in the experiment on P388 was at least 10 µM each time.

Regarding `C=C1CC[C@]23C(C(=O)OC)=CCC[C@H]2[C@]12C[C@H](c1ccoc1)O[C@H]2O[C@H]3O` (relative stereo), the minimum inhibitory concentration (MIC) against Pseudomonas aeruginosa, with Bacillus subtilis, against Kocuria rhizophila, in the experiment on Escherichia coli, with Shigella flexneri and against Candida albicans was over 150 µM throughout. In addition, the minimal inhibitory concentration (MIC) (in the experiment on Trichophyton rubrum; against Saccharomyces; with Staphylococcus aureus; in the experiment with Nannizzia gypsea; in experiment [1]) was over 150 µM each time. In addition, the IC50 with HL-60 and with P388 was at least 10 µM throughout.

Take `C=C1C[C@@H]2OC(=O)C3=CCC[C@H]4[C@]15C[C@H](c1ccoc1)O[C@H]5OC(=O)[C@]324` (relative stereo): the minimal inhibitory concentration (MIC) in the experiment with Pseudomonas aeruginosa, with Bacillus subtilis, in the experiment with Kocuria rhizophila, in the experiment on Escherichia coli, in the experiment with Shigella flexneri and with Candida albicans was over 150 µM each time. The MIC (with Trichophyton rubrum; against Saccharomyces; in the experiment on Staphylococcus aureus; with Nannizzia gypsea; in [1]) was over 150 µM in each case. In addition, the figures for the IC50 in the experiment on HL-60 and in the experiment on P388 were 9.42 µM and 7.45 µM, respectively.

As to `C=C1CC[C@]23C(C(=O)OC)=CCC[C@H]2[C@]12C[C@H](c1ccoc1)O[C@H]2O[C@@H]3O` (relative stereo), the minimal inhibitory concentration (MIC) against Pseudomonas aeruginosa, against Bacillus subtilis, with Kocuria rhizophila, against Escherichia coli, against Shigella flexneri and against Candida albicans was over 150 µM in each case. For the same molecule, the MIC (with Trichophyton rubrum; against Saccharomyces; with Staphylococcus aureus; with Nannizzia gypsea; in experiment [1]) was over 150 µM in each case. The IC50 in the experiment on HL-60 and in the experiment on P388 was at least 10 µM throughout.
